Legend:
[1] = target: T1, DNA topoisomerase 1 (Homo sapiens) (UniProt P11387); assay: Inhibition of human recombinant topoisomerase-1 assessed as conversion of super-coiled plasmid DNA pBR322 to relaxed DNA at 100 uM after 30 mins by ethidium bromide staining-based agarose gel electrophoresis (reference value: 62.9%)
T1 sequence (whole entry): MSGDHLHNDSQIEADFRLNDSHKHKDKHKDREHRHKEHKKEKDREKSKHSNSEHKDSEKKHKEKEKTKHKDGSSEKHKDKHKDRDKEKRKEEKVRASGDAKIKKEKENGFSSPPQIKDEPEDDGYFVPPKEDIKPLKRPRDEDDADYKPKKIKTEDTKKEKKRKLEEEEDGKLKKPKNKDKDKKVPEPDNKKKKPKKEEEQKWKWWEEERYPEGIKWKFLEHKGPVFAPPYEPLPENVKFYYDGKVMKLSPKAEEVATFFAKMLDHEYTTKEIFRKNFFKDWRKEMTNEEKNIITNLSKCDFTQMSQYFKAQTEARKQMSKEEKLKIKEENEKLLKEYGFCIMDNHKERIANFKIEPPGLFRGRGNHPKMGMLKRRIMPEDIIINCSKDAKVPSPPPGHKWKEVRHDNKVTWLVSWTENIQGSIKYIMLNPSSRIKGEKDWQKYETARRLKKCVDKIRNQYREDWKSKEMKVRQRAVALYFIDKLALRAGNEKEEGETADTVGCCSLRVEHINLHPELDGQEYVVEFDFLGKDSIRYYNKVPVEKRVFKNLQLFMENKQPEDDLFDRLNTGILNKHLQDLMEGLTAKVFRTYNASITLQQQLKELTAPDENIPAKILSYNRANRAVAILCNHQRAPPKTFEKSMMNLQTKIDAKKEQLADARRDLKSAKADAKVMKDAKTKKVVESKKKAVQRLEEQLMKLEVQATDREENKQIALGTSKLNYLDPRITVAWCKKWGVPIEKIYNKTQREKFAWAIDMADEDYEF
Outline: (§1)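 Relaxation of supercoiled pBR322 (100 ng) by 0.4 units recombinant human topo I, with or without compound (20 mM DMSO stocks), for 30 min at 37 °C. Buffer: 10 mM Tris-HCl pH 7.9, 150 mM NaCl, 0.1% BSA, 1 mM spermidine, 5% glycerol. Stopped with sarcosyl. Run on 1% agarose in TAE at 15 V for 7 h, stained with ethidium bromide, bands quantified under UV.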

[2] = target: T1, DNA topoisomerase 1 (Homo sapiens); assay: Inhibition of human recombinant topoisomerase-1 assessed as conversion of super-coiled plasmid DNA pBR322 to relaxed DNA at 100 uM after 30 mins by ethidium bromide staining-based agarose gel electrophoresis relative to camptothecin
[3] = target: T1, DNA topoisomerase 1 (Homo sapiens); assay: Inhibition of human recombinant topoisomerase-1 assessed as conversion of super-coiled plasmid DNA pBR322 to relaxed DNA at 20 uM after 30 mins by ethidium bromide staining-based agarose gel electrophoresis (reference value: 19.6%); outline: as §1
[4] = target: DNA topoisomerase 2-alpha (Homo sapiens) (UniProt P11388); assay: Inhibition of human recombinant topoisomerase-2 alpha assessed as conversion of super-coiled plasmid DNA pBR322 to relaxed DNA at 100 uM after 30 mins by ethidium bromide staining-based agarose gel electrophoresis (reference value: 87.8%)
DNA topoisomerase 2-alpha (Homo sapiens), sequence (P11388 whole entry): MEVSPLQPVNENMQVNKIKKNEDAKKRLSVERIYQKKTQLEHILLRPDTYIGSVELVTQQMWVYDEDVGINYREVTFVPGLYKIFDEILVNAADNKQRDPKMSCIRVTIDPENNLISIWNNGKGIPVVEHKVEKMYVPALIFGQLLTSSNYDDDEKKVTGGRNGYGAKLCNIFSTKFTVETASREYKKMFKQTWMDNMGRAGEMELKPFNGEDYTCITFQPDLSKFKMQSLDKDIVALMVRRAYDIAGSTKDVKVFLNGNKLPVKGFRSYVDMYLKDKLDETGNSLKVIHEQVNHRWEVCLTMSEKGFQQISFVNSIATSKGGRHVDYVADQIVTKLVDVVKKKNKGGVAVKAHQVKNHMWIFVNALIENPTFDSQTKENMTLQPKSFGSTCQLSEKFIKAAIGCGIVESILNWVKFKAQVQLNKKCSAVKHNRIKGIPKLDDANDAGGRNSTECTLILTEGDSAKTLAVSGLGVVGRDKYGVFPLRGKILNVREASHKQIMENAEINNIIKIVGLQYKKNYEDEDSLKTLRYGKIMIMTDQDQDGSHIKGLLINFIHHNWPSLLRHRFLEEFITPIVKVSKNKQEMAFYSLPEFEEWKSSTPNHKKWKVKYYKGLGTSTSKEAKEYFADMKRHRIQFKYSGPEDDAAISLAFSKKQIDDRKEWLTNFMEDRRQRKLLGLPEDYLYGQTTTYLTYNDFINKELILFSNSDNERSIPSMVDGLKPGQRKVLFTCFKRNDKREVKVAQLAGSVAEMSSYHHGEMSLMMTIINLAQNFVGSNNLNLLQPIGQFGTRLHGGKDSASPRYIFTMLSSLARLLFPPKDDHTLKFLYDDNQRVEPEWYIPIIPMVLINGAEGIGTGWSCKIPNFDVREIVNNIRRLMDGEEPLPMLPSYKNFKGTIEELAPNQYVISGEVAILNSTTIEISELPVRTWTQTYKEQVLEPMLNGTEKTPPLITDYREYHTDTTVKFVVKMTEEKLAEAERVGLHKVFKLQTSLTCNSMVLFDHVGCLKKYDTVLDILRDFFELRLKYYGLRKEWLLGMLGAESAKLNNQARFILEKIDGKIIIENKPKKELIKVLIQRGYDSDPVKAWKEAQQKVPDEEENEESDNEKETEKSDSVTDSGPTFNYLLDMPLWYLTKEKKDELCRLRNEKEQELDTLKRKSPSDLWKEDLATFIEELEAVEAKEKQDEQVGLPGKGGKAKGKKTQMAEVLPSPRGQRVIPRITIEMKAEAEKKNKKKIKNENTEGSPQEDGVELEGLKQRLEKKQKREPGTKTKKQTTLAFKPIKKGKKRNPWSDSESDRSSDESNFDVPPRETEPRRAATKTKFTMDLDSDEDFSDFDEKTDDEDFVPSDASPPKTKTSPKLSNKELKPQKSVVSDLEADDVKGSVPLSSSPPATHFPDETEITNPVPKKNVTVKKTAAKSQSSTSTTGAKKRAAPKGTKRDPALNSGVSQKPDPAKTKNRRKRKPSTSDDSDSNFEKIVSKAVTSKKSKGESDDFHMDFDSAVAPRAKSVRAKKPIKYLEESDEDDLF
Outline: (§2)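 Supercoiled pBR322 (200 ng) incubated with 1 unit human topo IIα, with or without compound, for 30 min at 30 °C. Buffer: 10 mM Tris-HCl pH 7.9, 50 mM NaCl, 5 mM MgCl2, 1 mM EDTA, 1 mM ATP, 15 μg/mL BSA. Stopped with EDTA. Run on 1% agarose in TAE at 25 V for 4 h, stained with ethidium bromide, supercoiled DNA quantified under UV.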

[5] = target: DNA topoisomerase 2-alpha (Homo sapiens) (UniProt P11388); assay: Inhibition of human recombinant topoisomerase-2 alpha assessed as conversion of super-coiled plasmid DNA pBR322 to relaxed DNA at 20 uM after 30 mins by ethidium bromide staining-based agarose gel electrophoresis (reference value: 46.7%); outline: as §2
[6] = target: DNA topoisomerase 2-alpha (Homo sapiens) (UniProt P11388); assay: Inhibition of human recombinant topoisomerase-2 alpha assessed as conversion of super-coiled plasmid DNA pBR322 to relaxed DNA at 100 uM after 30 mins by ethidium bromide staining-based agarose gel electrophoresis relative to etoposide
MCF7 = assay: Cytotoxicity against human MCF7 cells after 2 days by CCK-8 assay; format: functional, cell-based; details: MCF7, 48 h
Outline: (§3)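 Cells seeded at 2~4 × 10^4 per well, grown overnight in medium with 10% FBS at 37 °C, 5% CO2. On day 2, after 4 h FBS starvation, medium replaced with medium containing graded compound concentrations. On day 4, CCK-8 added for 4 h, then absorbance read at 450 nm. IC50 from four-parameter logistic fit. Mean ± S.D. of three experiments, each run in triplicate.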

DU-145 = assay: Cytotoxicity against human DU145 cells after 2 days by CCK-8 assay; format: functional, cell-based; details: DU-145, 48 h; outline: as §3
[7] = Cytotoxicity against human HCT15 cells after 2 days by CCK-8 assay; format: functional, cell-based; details: HCT-15, 48 h; outline: as §3
[8] = target: T1, DNA topoisomerase 1 (Homo sapiens); assay: Inhibition of human recombinant topoisomerase-1 assessed as conversion of super-coiled plasmid DNA pBR322 to relaxed DNA at 100 uM after 30 mins by ethidium bromide staining-based agarose gel electrophoresis (reference value: 45.2%); outline: as §1
[9] = target: T1, DNA topoisomerase 1 (Homo sapiens); assay: Inhibition of human recombinant topoisomerase-1 assessed as conversion of super-coiled plasmid DNA pBR322 to relaxed DNA at 20 uM after 30 mins by ethidium bromide staining-based agarose gel electrophoresis (reference value: 25.9%); outline: as §1
[10] = target: DNA topoisomerase 2-alpha (Homo sapiens) (UniProt P11388); assay: Inhibition of human recombinant topoisomerase-2 alpha assessed as conversion of super-coiled plasmid DNA pBR322 to relaxed DNA at 100 uM after 30 mins by ethidium bromide staining-based agarose gel electrophoresis (reference value: 32.4%); outline: as §2
[11] = target: DNA topoisomerase 2-alpha (Homo sapiens) (UniProt P11388); assay: Inhibition of human recombinant topoisomerase-2 alpha assessed as conversion of super-coiled plasmid DNA pBR322 to relaxed DNA at 20 uM after 30 mins by ethidium bromide staining-based agarose gel electrophoresis (reference value: 20.2%); outline: as §2
HeLa = assay: Cytotoxicity against human HeLa cells after 2 days by CCK-8 assay; format: functional, cell-based; details: 48 h; outline: as §3

Row | inhibition [1] [%] | Ratio [2] | inhibition [3] [%] | inhibition [4] [%] | inhibition [5] [%] | Ratio [6] | inhibition [8] [%] | inhibition [9] [%] | inhibition [10] [%] | inhibition [11] [%] | SMILES | IC50 (MCF7) [µM] | IC50 (DU-145) [µM] | IC50 [7] [µM] | IC50 (HeLa) [µM]
1 | 90.9 | 1.45 | 2.9 | 100 | 0 | 1.14 | – | – | – | – | c1ccc2c(c1)Cc1c(-c3ccsc3)cc(-c3ccsc3)nc1-2 | > 50 | > 50 | 16.4 | –
2 | – | 1.69 | – | – | – | 1.25 | 76.3 | 3.9 | 40.5 | 14.6 | c1coc(-c2cc(-c3cccs3)nc3c2Cc2ccccc2-3)c1 | 4.11 | 6.71 | 37.7 | 3.2
3 | – | 0.91 | – | – | – | 0.58 | 41.3 | 5.7 | 18.7 | – | c1ccc(-c2cc(-c3ccco3)nc3c2Cc2ccccc2-3)cc1 | > 50 | 7.74 | 16.6 | 5.22
4 | 52.5 | 0.83 | 1.5 | 100 | 0 | 1.14 | – | – | – | – | c1coc(-c2cc(-c3ccoc3)c3c(n2)-c2ccccc2C3)c1 | > 50 | > 50 | 20.2 | –
5 | 40.7 | 0.65 | 0.5 | 100 | 100 | 1.14 | – | – | – | – | c1ccc(-c2cc(-c3ccco3)nc3c2Cc2ccccc2-3)nc1 | 3.08 | > 50 | 8.5 | 4.13
6 | – | 0.85 | – | – | – | 1.38 | 38.2 | 6.4 | 44.6 | 15 | c1coc(-c2cc(-c3ccco3)c3c(n2)-c2ccccc2C3)c1 | 5.4 | 20.6 | > 50 | 8.14

From ChEMBL document CHEMBL3351359, “Design and synthesis of novel 2,4-diaryl-5H-indeno[1,2-b]pyridine derivatives, and their evaluation of topoisomerase inhibitory activity and cytotoxicity” (Bioorg Med Chem, 2015)
